Laboratory results taken from ChEMBL document CHEMBL5226322, “Harnessing the Role of HDAC6 in Idiopathic Pulmonary Fibrosis: Design, Synthesis, Structural Analysis, and Biological Evaluation of Potent Inhibitors” (J Med Chem, 2021).
≈ marks a conversion by molar mass, not a printed value. Calls of active or inactive are those of the source. No cut-off for these calls is given here.

What was measured:
Histone deacetylase 8 = target: T1, Histone deacetylase 8 (Homo sapiens, UniProt Q9BY41); test: Inhibition of human recombinant HDAC8 using FLUOR DE LYS fluorometric substrate pre-incubated for 15 mins and followed by substrate addition and measured after 60 mins by microplate reader assay
T1 sequence (Q9BY41 whole entry): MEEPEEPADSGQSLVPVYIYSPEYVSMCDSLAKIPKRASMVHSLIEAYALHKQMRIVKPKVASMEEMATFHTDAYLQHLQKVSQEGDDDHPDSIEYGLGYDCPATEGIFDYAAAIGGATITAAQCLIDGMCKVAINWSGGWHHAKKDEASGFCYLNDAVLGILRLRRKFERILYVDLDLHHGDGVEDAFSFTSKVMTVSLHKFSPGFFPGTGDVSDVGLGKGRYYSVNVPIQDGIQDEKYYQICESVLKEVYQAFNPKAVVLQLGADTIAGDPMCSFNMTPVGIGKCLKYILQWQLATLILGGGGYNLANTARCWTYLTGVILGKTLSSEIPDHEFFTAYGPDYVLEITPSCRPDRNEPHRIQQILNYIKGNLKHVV
How it was run: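 Recombinant human HDAC8 at 0.45 U/reaction with 0.5% DMSO; DMSO-only enzyme served as control. Enzyme preincubated 15 min with compound, then Fluor de Lys substrate added (50 μM final) for 1 h at 30 °C. Quenched with 2 μM TSA in Developer II for a further 1 h at 30 °C. Fluorescence read at ex 370/em 450 nm. IC50 from nonlinear dose-response fit.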

[1] = Solubility of the compound at pH 3 PBS buffer incubated for 24 hrs by HPLC-UV analysis; assay type: physicochemical; conditions: pH 3, 24 h
How it was run: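 Compound from 10 mM DMSO stock diluted to 250 μM (2.5% DMSO), either in 50 mM acetic acid (pH 3.0) or in 50 mM aqueous PBS (pH 7.4). Shaken 24 h at 25 °C, PTFE-filtered and diluted 1:2. Quantified by RP-18 HPLC-UV at 254 nm against a 250 μM standard in MeCN/water. Run in triplicate and averaged.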

[2] = target: T2, Protein deacetylase HDAC6 (Homo sapiens) (UniProt Q9UBN7); test: Inhibition of HDAC6 in human U87 cells assessed as increase in acetylation of alpha-tubulin at 5 uM incubated for 30 hrs by western blot analysis; assay type: cell-based
T2 sequence (whole entry): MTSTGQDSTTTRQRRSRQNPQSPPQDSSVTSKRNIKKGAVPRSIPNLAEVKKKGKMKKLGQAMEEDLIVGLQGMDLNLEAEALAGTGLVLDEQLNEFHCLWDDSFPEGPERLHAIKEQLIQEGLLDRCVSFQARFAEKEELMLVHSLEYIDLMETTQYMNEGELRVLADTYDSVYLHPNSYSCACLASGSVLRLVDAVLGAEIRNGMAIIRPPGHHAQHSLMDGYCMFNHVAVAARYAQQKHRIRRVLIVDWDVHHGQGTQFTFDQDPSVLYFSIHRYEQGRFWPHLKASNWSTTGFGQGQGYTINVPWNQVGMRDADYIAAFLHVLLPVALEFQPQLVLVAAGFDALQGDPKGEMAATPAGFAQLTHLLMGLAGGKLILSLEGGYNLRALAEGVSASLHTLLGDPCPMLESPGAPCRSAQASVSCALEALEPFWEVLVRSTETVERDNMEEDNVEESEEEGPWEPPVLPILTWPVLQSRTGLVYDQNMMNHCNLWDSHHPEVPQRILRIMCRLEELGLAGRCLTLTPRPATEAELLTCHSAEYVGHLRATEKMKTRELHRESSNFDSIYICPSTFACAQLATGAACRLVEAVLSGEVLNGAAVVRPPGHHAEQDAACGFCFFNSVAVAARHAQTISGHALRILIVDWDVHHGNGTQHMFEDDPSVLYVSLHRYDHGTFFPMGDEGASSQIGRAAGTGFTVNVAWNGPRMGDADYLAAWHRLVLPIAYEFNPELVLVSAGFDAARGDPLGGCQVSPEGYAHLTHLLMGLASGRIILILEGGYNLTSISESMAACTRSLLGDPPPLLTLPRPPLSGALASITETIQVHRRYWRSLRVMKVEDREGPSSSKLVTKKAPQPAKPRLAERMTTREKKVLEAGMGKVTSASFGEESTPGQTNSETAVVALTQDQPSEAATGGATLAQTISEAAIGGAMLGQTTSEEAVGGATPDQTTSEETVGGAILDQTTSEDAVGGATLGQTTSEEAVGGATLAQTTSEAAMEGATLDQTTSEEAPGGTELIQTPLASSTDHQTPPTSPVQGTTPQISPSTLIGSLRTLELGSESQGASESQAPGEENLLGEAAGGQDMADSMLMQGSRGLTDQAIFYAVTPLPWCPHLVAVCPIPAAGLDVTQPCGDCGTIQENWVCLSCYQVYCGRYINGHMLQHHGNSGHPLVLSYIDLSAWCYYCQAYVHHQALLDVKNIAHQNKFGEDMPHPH
How it was run: (§1)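 Whole lysates (35 μg) and acid-extracted histones (2 μg) run on SDS-PAGE and blotted for acetylated tubulin or acetyl-histone H3; GAPDH or H4 as loading controls.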

Histone deacetylase 1 = Histone deacetylase 1 (Homo sapiens, UniProt Q13547); test: Inhibition of HDAC1 in human NB-4 cells assessed as increase in acetylation of histone H3 at 5 uM incubated for 30 hrs by western blot analysis; assay type: cell-based; how it was run: as §1
Chain of Histone deacetylase 1 (Q13547 whole entry, the tested form may be a part): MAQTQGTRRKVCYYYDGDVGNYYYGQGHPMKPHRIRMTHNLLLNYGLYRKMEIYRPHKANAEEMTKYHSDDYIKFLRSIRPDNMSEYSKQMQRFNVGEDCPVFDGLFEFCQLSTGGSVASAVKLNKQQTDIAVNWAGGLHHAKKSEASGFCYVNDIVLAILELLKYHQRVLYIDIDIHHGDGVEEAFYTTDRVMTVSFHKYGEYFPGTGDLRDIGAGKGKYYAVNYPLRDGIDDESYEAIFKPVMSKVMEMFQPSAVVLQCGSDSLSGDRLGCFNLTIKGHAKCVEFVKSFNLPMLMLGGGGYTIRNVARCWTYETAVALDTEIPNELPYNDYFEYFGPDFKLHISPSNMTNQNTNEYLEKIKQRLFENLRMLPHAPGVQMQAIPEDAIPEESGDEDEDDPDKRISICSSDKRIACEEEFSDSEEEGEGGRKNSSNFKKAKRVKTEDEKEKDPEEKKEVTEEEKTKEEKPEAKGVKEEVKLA

Heart [3] = test: Cardiotoxicity in Langendorff-perfused Sprague-Dawley rat heart assessed as effect on PQ interval time at 10 uM by ECG analysis (reference value: 43.6 +/-2.5 milliseconds); assay type: toxicity, tissue-based
Homo sapiens = species on record: Homo sapiens; test: Antifibrotic activity in TGF-beta1-induced human Lung parenchyma assessed as inhibition of fibronectin mRNA expression at 4.1 uM incubated upto 7 days by qRT-PCR analysis; assay type: functional; conditions: time <= 7.0 day
How it was run: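 Human lung parenchyma pieces (2 mm³) cultured in DMEM with TGF-β1 (10 ng/mL) plus compound at 0.41 or 4.1 μM or vehicle (0.1% DMSO). Tissue collected on day 7, homogenized, total RNA purified, then qRT-PCR for HDAC6, collagen I, collagen III, αSMA and fibronectin. Relative expression by the 2^-Ct method; n=3, paired t test.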

NIH3T3 = test: Cytotoxicity in mouse NIH3T3 cells assessed as reduction in cell viability at 75 uM incubated for 24 hrs by neutral red uptake method based UV/visible spectrophotometer analysis; assay type: toxicity; conditions: nih3t3, 24 h
How it was run: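 NIH3T3 fibroblasts grown in DMEM with 10% FCS, L-glutamine/pen-strep and non-essential amino acids at 37 °C, 5% CO2. Monolayers exposed 24 h to compound diluted from a DMSO stock into medium. Neutral Red medium then added for 3 h at 37 °C. Dye extracted with acetic acid/ethanol desorb solution and absorbance read at 540 nm. Student's t-test, p<0.05.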

Heart [4] = test: Cardiotoxicity in Langendorff-perfused Sprague-Dawley rat heart assessed as effect on RR time at 0.1 uM by ECG analysis (reference value: 257.2 +/-8.1 milliseconds); assay type: toxicity, tissue-based
Heart [5] = test: Cardiotoxicity in Langendorff-perfused Sprague-Dawley rat heart assessed as effect on RR time at 1 uM by ECG analysis (reference value: 257.2 +/-8.1 milliseconds); assay type: toxicity, tissue-based

Row | SMILES | IC50 (Histone deacetylase 8) | solubility [1] | inhibition [2] | inhibition (Histone deacetylase 1) | Time (Heart [3]) | Activity (Homo sapiens) | Activity (NIH3T3) | Time (Heart [4]) | Time (Heart [5])
1 | CN1CCC2(CC1)c1ccccc1N(Cc1ccc(C(=O)NO)cc1)C2c1ccccc1F (racemic) | 3490 nM | 456 µM (≈ 203 µg/mL) | Active | Active |  |  |  |  | 
2 | CC1(C)c2ccccc2N(Cc2ccc(C(=O)NO)cc2)C1c1cccnc1 (racemic) | 2170 nM | 459 µM (≈ 171 µg/mL) | Active | inactive | 50.4 ms | Active | 53% | 253.7 ms | 257.7 ms
